Residual activity, inhibition and IC50 data for four compounds are collected here from ChEMBL document CHEMBL5705888, “Substrate specificity and inhibitors of LRRK2, a protein kinase mutated in Parkinson's disease” (Biochem J, 2009).

Activity calls are given as the source filed them. No cut-off for these calls is given here.

By inhibition is commonly meant the drop in the measured response relative to a control, in per cent. One may read the IC50 as the concentration that inhibits the measured activity by half.

The target in assay [1] is MAP kinase-activated protein kinase 2 (Homo sapiens) (UniProt P49137). As to the kind of experiment: Inhibition of MAPKAPK2 (unknown origin) at 1 uM incubated for 30 mins in presence of [gamma-33P]ATP by multidrop micro reagent based assay relative to control; values are per cent of control.
Chain of MAP kinase-activated protein kinase 2 (Homo sapiens) (P49137 whole entry, looked up): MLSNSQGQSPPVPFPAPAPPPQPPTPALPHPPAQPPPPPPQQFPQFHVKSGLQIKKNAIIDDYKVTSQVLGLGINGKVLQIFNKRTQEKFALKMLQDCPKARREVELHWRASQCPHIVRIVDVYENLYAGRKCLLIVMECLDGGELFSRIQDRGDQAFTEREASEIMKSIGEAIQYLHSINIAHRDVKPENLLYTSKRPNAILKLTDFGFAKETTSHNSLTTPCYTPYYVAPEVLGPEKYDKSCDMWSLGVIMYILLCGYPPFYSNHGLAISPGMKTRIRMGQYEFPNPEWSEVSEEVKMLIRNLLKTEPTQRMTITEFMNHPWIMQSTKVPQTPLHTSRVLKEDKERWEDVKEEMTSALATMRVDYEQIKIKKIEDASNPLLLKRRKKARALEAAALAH
The target in assay [2] is Leucine-rich repeat serine/threonine-protein kinase 2 (Mus musculus) (UniProt Q5S006). The experiment in a line: Inhibition of LRRK2 in mouse Swiss-3T3 cells at 10 uM using Nictide as substrate by immunoblot analysis. The assay is classed as cell-based. On the technique in general: A western blot detects proteins with antibodies after separation by electrophoresis.
The target of assay [3] is Leucine-rich repeat serine/threonine-protein kinase 2 (Homo sapiens, UniProt Q5S007, G2019S). The experiment in a line: Inhibition of GST-tagged LRRK2 G2019S mutant (1326 to 2527 residues) (unknown origin) in presence of ATP.
For assay [4], the target named is SRSF protein kinase 1 (Homo sapiens) (UniProt Q96SB4). As to the kind of experiment: Inhibition of SRPK1 (unknown origin) at 10 uM incubated for 30 mins in presence of [gamma-33P]ATP by multidrop micro reagent based assay relative to control; values are per cent of control.
Chain of SRSF protein kinase 1 (Homo sapiens) (Q96SB4 whole entry): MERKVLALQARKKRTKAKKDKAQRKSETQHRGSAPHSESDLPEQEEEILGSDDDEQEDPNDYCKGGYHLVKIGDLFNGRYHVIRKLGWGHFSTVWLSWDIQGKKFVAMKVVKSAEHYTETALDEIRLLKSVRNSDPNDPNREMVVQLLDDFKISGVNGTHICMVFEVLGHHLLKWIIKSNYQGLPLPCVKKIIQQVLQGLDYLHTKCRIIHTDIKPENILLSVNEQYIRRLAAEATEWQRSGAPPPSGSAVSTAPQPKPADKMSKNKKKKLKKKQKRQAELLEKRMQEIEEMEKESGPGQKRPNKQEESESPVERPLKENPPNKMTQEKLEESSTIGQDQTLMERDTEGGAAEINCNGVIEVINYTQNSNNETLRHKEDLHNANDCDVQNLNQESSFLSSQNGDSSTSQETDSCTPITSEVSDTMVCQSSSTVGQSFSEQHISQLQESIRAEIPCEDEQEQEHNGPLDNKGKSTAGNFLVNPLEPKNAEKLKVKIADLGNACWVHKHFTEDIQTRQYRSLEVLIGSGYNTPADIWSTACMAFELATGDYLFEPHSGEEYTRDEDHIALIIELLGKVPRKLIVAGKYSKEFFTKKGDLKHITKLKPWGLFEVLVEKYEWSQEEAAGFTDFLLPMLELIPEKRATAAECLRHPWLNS
Assay [5] deals with MAP/microtubule affinity-regulating kinase 3 (Homo sapiens) (UniProt P27448). As to the kind of experiment: Inhibition of MARK3 (unknown origin) at 10 uM incubated for 30 mins in presence of [gamma-33P]ATP by multidrop micro reagent based assay relative to control; values are per cent of control.
Chain of MAP/microtubule affinity-regulating kinase 3 (Homo sapiens) (P27448 whole entry, looked up): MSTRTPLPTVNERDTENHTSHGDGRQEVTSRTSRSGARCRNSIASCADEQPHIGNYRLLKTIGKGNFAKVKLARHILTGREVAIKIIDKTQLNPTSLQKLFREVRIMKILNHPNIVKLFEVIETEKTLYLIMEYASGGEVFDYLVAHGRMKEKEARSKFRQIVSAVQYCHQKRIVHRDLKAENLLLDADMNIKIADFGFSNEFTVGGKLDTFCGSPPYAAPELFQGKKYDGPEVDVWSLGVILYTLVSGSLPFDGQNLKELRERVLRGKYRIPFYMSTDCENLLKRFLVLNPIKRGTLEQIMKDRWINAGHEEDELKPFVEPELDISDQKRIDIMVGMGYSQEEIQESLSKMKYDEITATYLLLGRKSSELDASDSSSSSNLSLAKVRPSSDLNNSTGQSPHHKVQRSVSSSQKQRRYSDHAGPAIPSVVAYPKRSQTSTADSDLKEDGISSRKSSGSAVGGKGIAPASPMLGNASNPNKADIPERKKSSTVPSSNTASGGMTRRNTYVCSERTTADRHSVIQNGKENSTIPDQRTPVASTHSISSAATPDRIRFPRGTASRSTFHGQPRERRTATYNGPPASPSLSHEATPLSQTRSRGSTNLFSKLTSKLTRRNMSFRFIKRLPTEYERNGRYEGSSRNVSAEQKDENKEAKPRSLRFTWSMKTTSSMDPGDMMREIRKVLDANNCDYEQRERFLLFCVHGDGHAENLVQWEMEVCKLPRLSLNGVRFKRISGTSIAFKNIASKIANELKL
The target of assay [6] is Dual specificity tyrosine-phosphorylation-regulated kinase 1A (Homo sapiens) (UniProt Q13627). The experiment in a line: Inhibition of DYRK1A (unknown origin) at 10 uM incubated for 30 mins in presence of [gamma-33P]ATP by multidrop micro reagent based assay relative to control; values are per cent of control.
For assay [7], the target named is MAP kinase-interacting serine/threonine-protein kinase 1 (Homo sapiens) (UniProt Q9BUB5). The experiment in a line: Inhibition of MNK1 (unknown origin) at 10 uM incubated for 30 mins in presence of [gamma-33P]ATP by multidrop micro reagent based assay relative to control. The gist of the method:
(§1)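 Single-concentration screen across a panel of 85 protein kinases. Activity is expressed as a percentage of control incubations run without inhibitor.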

For assay [8], the target named is Casein kinase 2 (Homo sapiens) (UniProt P67870+P68400+P19784+Q8NEV1). As to the kind of experiment: Inhibition of CK2 (unknown origin) at 10 uM incubated for 30 mins in presence of [gamma-33P]ATP by multidrop micro reagent based assay relative to control; values are per cent of control.
The target of assay [9] is Protein kinase C alpha type (Homo sapiens) (UniProt P17252). The experiment in a line: Inhibition of PKCalpha (unknown origin) at 10 uM incubated for 30 mins in presence of [gamma-33P]ATP by multidrop micro reagent based assay relative to control; values are per cent of control.
Assay [10] deals with Mitogen-activated protein kinase 9 (Homo sapiens) (UniProt P45984). As to the kind of experiment: Inhibition of JNK2 (unknown origin) at 10 uM incubated for 30 mins in presence of [gamma-33P]ATP by multidrop micro reagent based assay relative to control; values are per cent of control.
Chain of Mitogen-activated protein kinase 9 (Homo sapiens) (P45984 whole entry, looked up): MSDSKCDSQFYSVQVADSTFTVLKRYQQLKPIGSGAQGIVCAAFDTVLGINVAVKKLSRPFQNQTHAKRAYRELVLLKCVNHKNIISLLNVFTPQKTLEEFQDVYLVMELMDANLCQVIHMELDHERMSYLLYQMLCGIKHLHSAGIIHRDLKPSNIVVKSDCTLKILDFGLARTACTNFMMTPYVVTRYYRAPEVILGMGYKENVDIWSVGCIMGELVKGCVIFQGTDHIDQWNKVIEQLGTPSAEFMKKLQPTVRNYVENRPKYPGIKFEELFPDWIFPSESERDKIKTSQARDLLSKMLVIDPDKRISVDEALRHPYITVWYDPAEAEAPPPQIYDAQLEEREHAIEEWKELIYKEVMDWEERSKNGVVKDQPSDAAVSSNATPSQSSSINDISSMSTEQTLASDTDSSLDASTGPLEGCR
Assay [11] deals with Mitogen-activated protein kinase 3 (Homo sapiens) (UniProt P27361). The experiment in a line: Inhibition of ERK1 (unknown origin) at 10 uM incubated for 30 mins in presence of [gamma-33P]ATP by multidrop micro reagent based assay relative to control; values are per cent of control.
Chain of Mitogen-activated protein kinase 3 (Homo sapiens) (P27361 whole entry): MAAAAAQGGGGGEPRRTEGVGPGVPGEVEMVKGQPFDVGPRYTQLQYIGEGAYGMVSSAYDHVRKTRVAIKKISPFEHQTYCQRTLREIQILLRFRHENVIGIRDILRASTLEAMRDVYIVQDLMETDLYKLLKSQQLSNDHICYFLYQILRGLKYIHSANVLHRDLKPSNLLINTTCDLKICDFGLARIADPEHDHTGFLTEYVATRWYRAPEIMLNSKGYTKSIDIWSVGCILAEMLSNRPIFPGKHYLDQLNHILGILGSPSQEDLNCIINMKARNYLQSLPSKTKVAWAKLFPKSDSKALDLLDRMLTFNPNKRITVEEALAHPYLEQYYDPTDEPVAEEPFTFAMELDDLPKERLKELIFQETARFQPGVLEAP
The target of assay [12] is Ribosomal protein S6 kinase beta-1 (Homo sapiens) (UniProt P23443). The experiment in a line: Residual activity of S6K1 (unknown origin) at 10 uM incubated for 30 mins in presence of [gamma-33P]ATP by multidrop micro reagent based assay relative to control.
The target of assay [13] is T1, Mitogen-activated protein kinase kinase kinase kinase 2 (Homo sapiens) (UniProt Q12851).
T1 sequence (whole entry): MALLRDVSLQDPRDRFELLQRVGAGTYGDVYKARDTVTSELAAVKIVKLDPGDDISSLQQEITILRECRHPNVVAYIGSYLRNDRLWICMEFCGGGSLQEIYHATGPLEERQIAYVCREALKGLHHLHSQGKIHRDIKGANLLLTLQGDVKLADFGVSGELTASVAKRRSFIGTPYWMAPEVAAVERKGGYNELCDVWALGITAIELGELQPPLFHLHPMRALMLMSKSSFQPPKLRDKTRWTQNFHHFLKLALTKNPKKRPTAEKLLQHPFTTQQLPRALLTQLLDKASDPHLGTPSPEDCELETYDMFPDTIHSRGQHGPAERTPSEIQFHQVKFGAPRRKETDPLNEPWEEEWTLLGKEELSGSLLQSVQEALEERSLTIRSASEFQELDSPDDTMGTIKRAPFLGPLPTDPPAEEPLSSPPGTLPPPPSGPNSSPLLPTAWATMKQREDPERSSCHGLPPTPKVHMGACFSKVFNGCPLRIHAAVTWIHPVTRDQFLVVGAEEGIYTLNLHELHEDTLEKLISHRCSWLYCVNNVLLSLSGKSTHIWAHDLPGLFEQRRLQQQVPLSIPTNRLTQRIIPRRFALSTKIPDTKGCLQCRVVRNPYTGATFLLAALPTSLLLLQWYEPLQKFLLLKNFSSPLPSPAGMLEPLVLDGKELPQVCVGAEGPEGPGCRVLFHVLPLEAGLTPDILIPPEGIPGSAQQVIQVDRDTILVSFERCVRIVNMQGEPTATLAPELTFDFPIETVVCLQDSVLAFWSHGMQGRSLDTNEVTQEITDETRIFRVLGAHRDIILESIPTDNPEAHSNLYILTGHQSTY
The experiment in a line: Inhibition of GCK (unknown origin) at 0.1 uM incubated for 30 mins in presence of [gamma-33P]ATP by multidrop micro reagent based assay relative to control.

Assay [14] addresses Myosin light chain kinase, smooth muscle (Homo sapiens) (UniProt Q15746). The experiment in a line: Inhibition of SmMLCK (unknown origin) at 0.1 uM incubated for 30 mins in presence of [gamma-33P]ATP by multidrop micro reagent based assay relative to control. In short, it runs like this: as §1

Chain of MAP kinase-interacting serine/threonine-protein kinase 1 (Homo sapiens) (Q9BUB5 whole entry, looked up): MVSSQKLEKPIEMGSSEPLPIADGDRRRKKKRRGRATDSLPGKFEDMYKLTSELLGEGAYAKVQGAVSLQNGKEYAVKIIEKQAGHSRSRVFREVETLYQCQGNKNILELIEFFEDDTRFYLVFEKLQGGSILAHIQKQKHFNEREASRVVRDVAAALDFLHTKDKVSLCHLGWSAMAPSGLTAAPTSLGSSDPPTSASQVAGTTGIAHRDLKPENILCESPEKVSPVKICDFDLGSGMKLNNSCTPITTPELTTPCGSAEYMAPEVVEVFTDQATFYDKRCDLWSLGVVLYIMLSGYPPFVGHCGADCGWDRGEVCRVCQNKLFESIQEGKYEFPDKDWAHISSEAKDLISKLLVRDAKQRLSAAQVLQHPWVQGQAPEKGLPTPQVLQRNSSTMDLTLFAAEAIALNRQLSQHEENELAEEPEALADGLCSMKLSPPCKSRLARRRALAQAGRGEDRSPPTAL
Chain of Myosin light chain kinase, smooth muscle (Homo sapiens) (Q15746 whole entry): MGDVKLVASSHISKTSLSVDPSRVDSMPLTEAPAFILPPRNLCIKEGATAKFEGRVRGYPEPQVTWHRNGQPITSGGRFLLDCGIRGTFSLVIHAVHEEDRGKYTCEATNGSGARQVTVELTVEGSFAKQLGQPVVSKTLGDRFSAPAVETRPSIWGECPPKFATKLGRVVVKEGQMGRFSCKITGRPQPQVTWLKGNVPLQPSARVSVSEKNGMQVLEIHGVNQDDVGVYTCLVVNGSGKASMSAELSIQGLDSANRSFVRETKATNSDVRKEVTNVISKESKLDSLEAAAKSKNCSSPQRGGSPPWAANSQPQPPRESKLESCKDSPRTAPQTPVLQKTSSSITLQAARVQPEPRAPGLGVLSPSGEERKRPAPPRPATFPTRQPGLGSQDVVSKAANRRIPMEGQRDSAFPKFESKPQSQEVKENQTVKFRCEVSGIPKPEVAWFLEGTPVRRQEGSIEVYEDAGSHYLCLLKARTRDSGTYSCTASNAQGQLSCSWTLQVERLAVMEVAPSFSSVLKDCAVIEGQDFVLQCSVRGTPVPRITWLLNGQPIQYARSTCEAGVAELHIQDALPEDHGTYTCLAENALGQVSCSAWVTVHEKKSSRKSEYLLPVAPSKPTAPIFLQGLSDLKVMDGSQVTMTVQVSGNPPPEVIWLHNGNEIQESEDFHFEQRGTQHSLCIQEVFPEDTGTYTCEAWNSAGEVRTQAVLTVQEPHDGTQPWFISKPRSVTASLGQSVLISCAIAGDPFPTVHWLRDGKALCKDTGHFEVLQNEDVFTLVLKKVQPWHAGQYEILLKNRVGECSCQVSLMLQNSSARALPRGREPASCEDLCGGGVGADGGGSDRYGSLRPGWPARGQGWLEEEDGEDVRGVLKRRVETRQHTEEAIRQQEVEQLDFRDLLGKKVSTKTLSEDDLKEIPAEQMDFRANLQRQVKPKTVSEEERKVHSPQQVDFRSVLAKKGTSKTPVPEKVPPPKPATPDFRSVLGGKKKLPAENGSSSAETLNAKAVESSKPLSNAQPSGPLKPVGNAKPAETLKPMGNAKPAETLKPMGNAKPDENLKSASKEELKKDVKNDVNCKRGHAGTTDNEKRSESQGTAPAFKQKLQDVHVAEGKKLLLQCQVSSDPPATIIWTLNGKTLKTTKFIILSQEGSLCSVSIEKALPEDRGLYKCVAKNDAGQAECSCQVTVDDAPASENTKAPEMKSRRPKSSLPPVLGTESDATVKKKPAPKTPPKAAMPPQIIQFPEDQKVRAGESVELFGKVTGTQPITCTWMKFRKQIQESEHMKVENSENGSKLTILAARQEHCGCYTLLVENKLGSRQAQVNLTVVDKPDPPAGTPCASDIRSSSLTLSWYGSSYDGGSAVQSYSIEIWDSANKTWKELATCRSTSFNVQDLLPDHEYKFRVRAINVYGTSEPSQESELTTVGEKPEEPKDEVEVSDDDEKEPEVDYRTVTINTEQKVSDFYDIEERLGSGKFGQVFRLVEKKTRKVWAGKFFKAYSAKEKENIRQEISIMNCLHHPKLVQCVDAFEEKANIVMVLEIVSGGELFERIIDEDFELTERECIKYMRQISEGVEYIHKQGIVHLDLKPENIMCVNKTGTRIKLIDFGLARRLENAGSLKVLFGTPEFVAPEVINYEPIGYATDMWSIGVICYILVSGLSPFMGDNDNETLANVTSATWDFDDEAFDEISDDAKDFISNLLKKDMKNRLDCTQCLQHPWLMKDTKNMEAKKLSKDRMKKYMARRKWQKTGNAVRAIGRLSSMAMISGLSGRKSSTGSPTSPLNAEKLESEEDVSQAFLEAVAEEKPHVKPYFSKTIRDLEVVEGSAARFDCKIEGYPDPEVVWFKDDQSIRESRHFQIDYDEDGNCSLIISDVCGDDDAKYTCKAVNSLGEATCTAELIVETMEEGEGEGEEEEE

Turning to `CC1=C(C(=O)Nc2cc3cn[nH]c3cc2F)C(c2ccc(C(F)(F)F)cc2)CC(=O)N1` (centres undefined), in assay [1], the residual activity is 91%. Besides, in assay [2], the inhibition entry was “inactive”.

Take `Cc1cncc2cccc(S(=O)(=O)N3CCCNC[C@@H]3C)c12`: in [3], the concentration for half-maximal inhibition (IC50) came to 104 nM.

As for `C[C@@H](N)[C@H]1CC[C@H](C(=O)Nc2ccncc2)CC1`, the residual activity is 65% in [4]; 105% in assay [5]; 96% in assay [6]; 85% in [8]; 52% in [9]; 96% in [10]. Further, the residual activity stood at 92% in assay [11] and 70% in [12]. Further, the inhibition in assay [7] was determined as 20%.

Consider `CCN(CC)CCNC(=O)c1c(C)[nH]c(/C=C2\C(=O)Nc3ccc(F)cc32)c1C`, for which the inhibition was 45% in assay [13] and 49% in assay [14].
